Assay results published in PMC6195466 (Cell chemical biology, 2018).
Like-named read-outs stand apart in the source and are kept apart here.

Experiments:
[1] = tested on: nuclear NF-κB; type: cell-based, human; conditions: concentration of 500 nM, THP-1 cells, R848 1 μg/mL, Figure S2
How it was run: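 THP-1 cells were seeded at 2 × 10^6 cells/well and differentiated with PMA (100 ng/mL) for 24 h at 37 °C, 5% CO2. Medium was switched to unsupplemented RPMI, then R848 (1 μg/mL) plus test compound was added for 2 h. Nuclear fractions were extracted and quantified by BCA, run on 10% SDS-PAGE and blotted. Probed with anti-p65 (1:1000), then HRP anti-rabbit (1:10000), chemiluminescence. Lamin A/C was the nuclear control.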

[2] = biological target: T1, TLR7 (Homo sapiens, UniProt Q9NYK1); assay: TLR selectivity assay; type: cell-based; conditions: HEK-Blue hTLR7 cells, R848 1 μg/mL
T1 sequence (Q9NYK1 27-1049): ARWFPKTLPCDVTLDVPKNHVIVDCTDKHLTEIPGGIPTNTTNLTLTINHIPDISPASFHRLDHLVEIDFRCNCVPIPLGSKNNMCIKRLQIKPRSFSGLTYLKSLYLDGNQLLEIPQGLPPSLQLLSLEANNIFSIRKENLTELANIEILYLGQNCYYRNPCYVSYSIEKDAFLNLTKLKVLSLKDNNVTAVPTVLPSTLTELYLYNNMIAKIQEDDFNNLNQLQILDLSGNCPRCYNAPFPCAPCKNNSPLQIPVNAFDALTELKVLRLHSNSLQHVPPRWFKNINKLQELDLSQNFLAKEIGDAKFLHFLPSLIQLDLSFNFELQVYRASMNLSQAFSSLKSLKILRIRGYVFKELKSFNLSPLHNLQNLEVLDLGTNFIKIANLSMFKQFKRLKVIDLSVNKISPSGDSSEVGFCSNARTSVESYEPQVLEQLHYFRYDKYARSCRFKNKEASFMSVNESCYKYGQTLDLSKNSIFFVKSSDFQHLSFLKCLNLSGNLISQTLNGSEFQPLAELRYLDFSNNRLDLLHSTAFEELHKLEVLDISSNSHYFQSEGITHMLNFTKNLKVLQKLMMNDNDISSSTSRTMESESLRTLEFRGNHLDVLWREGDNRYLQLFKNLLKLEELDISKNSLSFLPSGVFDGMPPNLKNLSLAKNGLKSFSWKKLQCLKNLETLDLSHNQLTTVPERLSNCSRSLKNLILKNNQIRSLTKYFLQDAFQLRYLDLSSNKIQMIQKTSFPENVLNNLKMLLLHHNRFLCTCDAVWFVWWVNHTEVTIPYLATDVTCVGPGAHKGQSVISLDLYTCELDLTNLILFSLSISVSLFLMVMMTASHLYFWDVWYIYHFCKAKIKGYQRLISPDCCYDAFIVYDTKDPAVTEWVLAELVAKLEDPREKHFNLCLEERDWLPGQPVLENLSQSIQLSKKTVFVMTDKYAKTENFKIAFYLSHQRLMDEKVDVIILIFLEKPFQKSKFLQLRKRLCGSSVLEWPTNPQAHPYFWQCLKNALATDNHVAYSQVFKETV
How it was run: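 HEK-Blue hTLR7 cells were seeded at 7.5 × 10^4 cells/well in DMEM with 10% heat-inactivated FBS. Cells received R848 (1 μg/mL) with varied test-compound concentrations for 24 h at 37 °C, 5% CO2. Supernatant SEAP was developed with Quanti-Blue (30 min–1 h, 37 °C) and read at 620 nm. Normalised with R848-only as 100% and untreated as 0% activation. Three biological replicates, each in triplicate.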

[3] = biological target: T2, mouse TLR9 (Mus musculus, UniProt Q9EQU3); assay: IL-12p40 production in splenocytes from hTLR8tg/TLR7-KO mice, TLR9 agonist 1018; type: cell-based; conditions: 1018 7.1 ug/mL
T2 sequence (Q9EQU3 26-1032): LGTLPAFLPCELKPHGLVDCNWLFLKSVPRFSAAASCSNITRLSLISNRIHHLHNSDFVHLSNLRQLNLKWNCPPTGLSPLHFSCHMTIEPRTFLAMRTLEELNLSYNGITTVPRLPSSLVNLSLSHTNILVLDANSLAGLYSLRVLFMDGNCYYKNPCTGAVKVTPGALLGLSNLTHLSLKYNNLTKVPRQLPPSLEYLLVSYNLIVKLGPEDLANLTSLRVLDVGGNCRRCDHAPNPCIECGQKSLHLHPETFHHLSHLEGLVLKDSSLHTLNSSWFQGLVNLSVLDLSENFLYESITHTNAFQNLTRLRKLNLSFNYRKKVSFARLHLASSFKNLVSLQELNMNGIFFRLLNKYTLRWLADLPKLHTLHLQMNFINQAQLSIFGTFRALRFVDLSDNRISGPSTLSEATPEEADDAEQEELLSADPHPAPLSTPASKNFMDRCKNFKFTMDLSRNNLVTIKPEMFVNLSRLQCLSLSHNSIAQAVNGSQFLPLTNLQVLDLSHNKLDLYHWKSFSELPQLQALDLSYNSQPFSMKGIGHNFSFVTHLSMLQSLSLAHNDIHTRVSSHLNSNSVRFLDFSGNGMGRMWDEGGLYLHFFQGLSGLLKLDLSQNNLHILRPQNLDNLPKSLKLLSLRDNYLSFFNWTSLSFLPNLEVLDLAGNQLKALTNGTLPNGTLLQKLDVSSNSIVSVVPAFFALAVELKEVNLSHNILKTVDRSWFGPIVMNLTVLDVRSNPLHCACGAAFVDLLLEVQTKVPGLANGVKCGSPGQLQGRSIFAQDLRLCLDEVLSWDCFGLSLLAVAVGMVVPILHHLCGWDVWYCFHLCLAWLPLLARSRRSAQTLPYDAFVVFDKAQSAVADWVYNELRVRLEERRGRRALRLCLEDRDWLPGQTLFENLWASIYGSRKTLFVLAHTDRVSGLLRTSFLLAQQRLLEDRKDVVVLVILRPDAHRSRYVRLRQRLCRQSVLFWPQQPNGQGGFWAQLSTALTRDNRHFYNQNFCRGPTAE
How it was run: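 Splenocytes from female […] mice carrying a human TLR8 transgene, prepared by straining and red-cell lysis. Incubated with a dilution series of test compound plus a constant amount of CpG phosphorothioate DNA oligonucleotide 1018 (TLR9 agonist) for 48 h. IL-12p40 measured in culture supernatants. Curves come from a single spleen.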

[4] = biological target: ectodomain of human TLR8; conditions: read-out: dissociation constant (Kd), et al., cited from earlier work

effect on TLR7 [2] | activity against mouse TLR9 [3] | Compound | reduction of nuclear NF-κB [1] | Kd ([4]; ITC, ectodomain of human TLR8, ref Zhang, 2018) [nM] | Kd ([4]; TLR8 and R848, ref Tanji, 2015) [nM]
not affected below ~μM concentration | no activity | COc1ccc2c(-c3ccc(O)c(C)c3)ccnc2c1 [CU-CPT9a] | significant reduction |  | 
not affected below ~μM concentration | no activity | Cc1cc(-c2ccnc3cc(O)ccc23)ccc1O [CU-CPT9b] |  | 21 | 
 |  | CCOCc1nc2c(N)nc3ccccc3c2n1CC(C)(C)O [R848, reference compound] |  |  | 200
